Target: ATP-dependent Clp protease proteolytic subunit (Escherichia coli (strain K12)) (UniProt P0A6G7)
Assay: Inhibition of Escherichia coli C-terminal His6-tagged ClpP expressed Escherichia coli SG1146a at 200 uM using Suc-LY-AMC as substrate preincubated for 10 mins followed by substrate addition and measured over 1 hr by fluorescence assay relative to control
Outline: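 E. coli ClpP (625 nM) in 100 mM NaCl, 100 mM Hepes pH 7.5, 0.05% Brij 35, preincubated with compound (200 µM final, triplicates) 10 min at 30 °C. Suc-LY-AMC added (75 µM), fluorescence (ex 350/em 435 nm) followed over 1 h at 30 °C. Inhibition relative to 2% DMSO vehicle; Z-LY-CMK (200 µM) positive control; plates valid at Z' > 0.6.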

Chain of ATP-dependent Clp protease proteolytic subunit (Escherichia coli (strain K12)) (P0A6G7 whole entry): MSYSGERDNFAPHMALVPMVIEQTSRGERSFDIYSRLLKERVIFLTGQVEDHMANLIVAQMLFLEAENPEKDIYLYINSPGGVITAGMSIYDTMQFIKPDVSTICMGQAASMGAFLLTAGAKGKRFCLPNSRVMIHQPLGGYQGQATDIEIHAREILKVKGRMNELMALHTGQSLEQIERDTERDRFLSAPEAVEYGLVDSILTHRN

SMILES | inhibition
N=C(N)N1CCC(C(NC(=O)C#Cc2ccc3c(c2)OCO3)P(=O)(Oc2ccccc2)Oc2ccccc2)CC1 (stereo unspecified) | 24%
COC(=O)NC(c1ccc(NC(=O)C(F)(F)F)cc1)P(=O)(Oc1ccccc1)Oc1ccccc1 (stereo unspecified) | 64%
O=C(NC(Cc1ccc2ccccc2c1)P(=O)(Oc1ccccc1)Oc1ccccc1)OCc1ccccc1 (stereo unspecified) | < 1%
N#Cc1cccc(C(NC(=O)OCc2ccccc2)P(=O)(Oc2ccccc2)Oc2ccccc2)c1 (stereo unspecified) | 15%
NCCOc1ccc(C(NC(=O)OCc2ccccc2)P(=O)(Oc2ccccc2)Oc2ccccc2)cc1 (stereo unspecified) | 15%
O=C(NC(COCc1ccccc1)P(=O)(Oc1ccccc1)Oc1ccccc1)OCc1ccccc1 (stereo unspecified) | 4%
N=C(N)Nc1cccc2c(C(NC(=O)OCc3ccccc3)P(=O)(Oc3ccccc3)Oc3ccccc3)cccc12 (stereo unspecified) | 38%
COC(=O)NC(c1cccc(N)c1)P(=O)(Oc1ccc(NC(C)=O)cc1)Oc1ccc(NC(C)=O)cc1 (stereo unspecified) | 12%
COC(=O)NC(c1cccc2c([N+](=O)[O-])cccc12)P(=O)(Oc1ccccc1)Oc1ccccc1 (stereo unspecified) | 17%
NCCOC(=O)NC(c1ccc(NC(=O)C(F)(F)F)cc1)P(=O)(Oc1ccccc1)Oc1ccccc1 (stereo unspecified) | 73%
N=C(NO)c1cccc(C(Nc2ncccn2)P(=O)(Oc2ccccc2)Oc2ccccc2)c1 (stereo unspecified) | 23%
COc1ccc(CC(=O)NC(C2CCN(C(=N)N)CC2)P(=O)(Oc2ccccc2)Oc2ccccc2)cc1 (stereo unspecified) | 13%
O=C(NC(Cc1ccccc1)P(=O)(Oc1ccccc1)Oc1ccccc1)OCc1ccccc1 (stereo unspecified) | 7%
N=C(N)Nc1ccc(CC(NC(=O)OCc2c(F)c(F)c(F)c(F)c2F)P(=O)(Oc2ccccc2)Oc2ccccc2)cc1 (stereo unspecified) | 25%
N=C(N)Nc1ccc(CC(NC(=O)OCCC(F)(F)C(F)(F)C(F)(F)C(F)(F)C(F)(C(F)(F)F)C(F)(F)F)P(=O)(Oc2ccccc2)Oc2ccccc2)cc1 (stereo unspecified) | 55%
N=C(N)N1CCC(C(NC(=O)c2ccco2)P(=O)(Oc2ccccc2)Oc2ccccc2)CC1 (stereo unspecified) | 24%
CC(C)CC(NC(=O)OCc1ccccc1)P(=O)(Oc1ccccc1)Oc1ccccc1 (stereo unspecified) | 4%
CN(C)C(=O)Nc1ccc(CC(NC(=O)OCc2ccccc2)P(=O)(Oc2ccccc2)Oc2ccccc2)cc1 (stereo unspecified) | 9%
N=C(N)c1ccc(C(NC(=O)OCc2ccccc2)P(=O)(Oc2ccccc2)Oc2ccccc2)cc1 (stereo unspecified) | 30%
CC(C)C[C@H](NC(=O)OCc1ccccc1)C(=O)NC(Cc1ccc(O)cc1)P(=O)(Oc1ccccc1)Oc1ccccc1 (stereo partly specified) | < 1%
N=C(N)N1CC(C(Nc2ncccn2)P(=O)(Oc2ccccc2)Oc2ccccc2)C1 (stereo unspecified) | 12%

SMILES | inhibition
O=C(NC(c1cc([N+](=O)[O-])ccc1Cl)P(=O)(Oc1ccccc1)Oc1ccccc1)OCc1ccccc1 (stereo unspecified) | 6%
N#C[C@H](Cc1ccc(O)cc1)NC(=O)OCc1ccccc1 | < 1%
N#Cc1cc(C(NC(=O)OCc2ccccc2)P(=O)(Oc2ccccc2)Oc2ccccc2)ccc1N1CCNCC1 (stereo unspecified) | 10%
CSCCC(NC(=O)[C@H](CCCCN)NC(=O)OCc1ccccc1)P(=O)(Oc1ccccc1)Oc1ccccc1 (stereo partly specified) | 4%
[N-]=[N+]=NCCOCCOC(=O)NC(Cc1ccc(NC(=N)N)cc1)P(=O)(Oc1ccccc1)Oc1ccccc1 (stereo unspecified) | 68%
O=C(NC(c1ccc2ccccc2c1)P(=O)(Oc1ccccc1)Oc1ccccc1)OCc1ccccc1 (stereo unspecified) | 51%
N=C(N)N1CCC(C(NC(=O)/C=C/c2ccc3c(c2)OCO3)P(=O)(Oc2ccccc2)Oc2ccccc2)CC1 (stereo unspecified) | 4%
O=C(NC(CCc1ccccc1)P(=O)(Oc1ccccc1)Oc1ccccc1)OCc1ccccc1 (stereo unspecified) | < 1%
O=C(NC(c1ccc(NC(=O)C(F)(F)F)cc1)P(=O)(Oc1ccccc1)Oc1ccccc1)OCc1ccccc1 (stereo unspecified) | 15%
N#C[C@H](Cc1ccccc1)NC(=O)OCc1ccccc1 | < 1%
O=C(NC(c1ccc([N+](=O)[O-])cc1)P(=O)(Oc1ccccc1)Oc1ccccc1)OCc1ccccc1 (stereo unspecified) | 71%
N=C(N)N1CCC(C(NC(=O)c2cccnc2)P(=O)(Oc2ccccc2)Oc2ccccc2)CC1 (stereo unspecified) | 13%
O=C(NC(c1ccc2c(c1)OCO2)P(=O)(Oc1ccccc1)Oc1ccccc1)OCc1ccccc1 (stereo unspecified) | 6%
NCC1CCC(C(NC(=O)OCc2ccccc2)P(=O)(Oc2ccccc2)Oc2ccccc2)CC1 (stereo unspecified) | 15%
Nc1ccc(C(NC(=O)OCCCC(F)(F)F)P(=O)(Oc2ccccc2)Oc2ccccc2)cc1 (stereo unspecified) | < 1%
Nc1ccc(C(NC(=O)OCCOc2ccccc2)P(=O)(Oc2ccccc2)Oc2ccccc2)cc1 (stereo unspecified) | 1%
N=C(N)N1CCC(C(Nc2ncc(-c3ccccc3)cn2)P(=O)(Oc2ccccc2)Oc2ccccc2)CC1 (stereo unspecified) | 12%
COP(=O)(Oc1ccccc1)C(Cc1ccc(O)cc1)NC(=O)OCc1ccccc1 (stereo unspecified) | 14%
COc1ccc(CC(NC(=O)OCc2ccccc2)P(=O)(Oc2ccccc2)Oc2ccccc2)cc1 (stereo unspecified) | 6%
O=C(NC(c1cccnc1)P(=O)(Oc1ccccc1)Oc1ccccc1)OCc1ccccc1 (stereo unspecified) | 27%
C#CCOCCOCCOC(=O)NC(c1ccc(N2CCNCC2)cc1)P(=O)(Oc1ccccc1)Oc1ccccc1 (stereo unspecified) | 25%

SMILES | inhibition
CN(C)C(=O)Nc1ccc(C(NC(=O)OCc2ccccc2)P(=O)(Oc2ccccc2)Oc2ccccc2)cc1 (stereo unspecified) | 22%
N#C[C@@H](NC(=O)OCc1ccccc1)c1cccc(N)c1 | 8%
CC(=O)Nc1ccc(OP(=O)(Oc2ccc(NC(C)=O)cc2)C(NC(=O)OCc2ccccc2)c2cccc(N)c2)cc1 (stereo unspecified) | 21%
Nc1ccc2cc(C(NC(=O)OCc3ccccc3)P(=O)(Oc3ccccc3)Oc3ccccc3)ccc2c1 (stereo unspecified) | < 1%
N=C(N)Nc1ccc(C(NC(=O)OCc2ccccc2)P(=O)(Oc2ccccc2)Oc2ccccc2)cc1 (stereo unspecified) | 29%
O=C(NC(Cc1ccc(F)cc1)P(=O)(Oc1ccccc1)Oc1ccccc1)OCc1ccccc1 (stereo unspecified) | 13%
O=C(NC(c1cccc2ccccc12)P(=O)(Oc1ccccc1)Oc1ccccc1)OCc1ccccc1 (stereo unspecified) | 6%
COC(=O)NC(c1cccc(N)c1)P(=O)(Oc1ccccc1)Oc1ccccc1 (stereo unspecified) | 7%
CC(C)C[C@H](NC(=O)OCc1ccccc1)C(=O)N[C@H](C#N)Cc1ccc(O)cc1 | 13%
COC(=O)NC(Cc1ccc(NC(=N)N)cc1)P(=O)(Oc1ccccc1)Oc1ccccc1 (stereo unspecified) | 27%
CC(=O)Nc1ccc(OP(=O)(Oc2ccc(NC(C)=O)cc2)C(Cc2ccccc2)NC(=O)OCc2ccccc2)cc1 (stereo unspecified) | 9%
Nc1ccc(C(NC(=O)OCc2c(F)c(F)c(F)c(F)c2F)P(=O)(Oc2ccccc2)Oc2ccccc2)cc1 (stereo unspecified) | 28%
O=C(NC(Cc1cccc(O)c1)P(=O)(Oc1ccccc1)Oc1ccccc1)OCc1ccccc1 (stereo unspecified) | 3%
CC(NC(=O)OCc1ccccc1)P(=O)(Oc1ccccc1)Oc1ccccc1 (stereo unspecified) | 3%
N=C(N)Nc1ccc(C(NS(=O)(=O)c2ccccc2)P(=O)(Oc2ccccc2)Oc2ccccc2)cc1 (stereo unspecified) | 29%
COC(=O)NC(c1cccc(C(=N)N)c1)P(=O)(Oc1ccccc1)Oc1ccccc1 (stereo unspecified) | 30%
CC(=O)Nc1ccc(OP(=O)(Oc2ccc(NC(C)=O)cc2)C(Cc2ccc(C(F)(F)F)cc2)NC(=O)OCc2ccccc2)cc1 (stereo unspecified) | 1%
O=C(NC(CC1CCNCC1)P(=O)(Oc1ccccc1)Oc1ccccc1)OCc1ccccc1 (stereo unspecified) | 16%
N=C(N)NCCCC(NC(=O)OCc1ccccc1)P(=O)(Oc1ccccc1)Oc1ccccc1 (stereo unspecified) | 15%
N=C(N)Nc1ccc(C(NS(=O)(=O)c2ccc(C(F)(F)F)cc2)P(=O)(Oc2ccccc2)Oc2ccccc2)cc1 (stereo unspecified) | 27%
CC(=O)Nc1ccc(C(NC(=O)OCc2ccccc2)P(=O)(Oc2ccccc2)Oc2ccccc2)cc1 (stereo unspecified) | 8%

SMILES | inhibition
N=C(N)N1CCC(C(NS(=O)(=O)CCOc2ccccc2)P(=O)(Oc2ccccc2)Oc2ccccc2)CC1 (stereo unspecified) | 27%
O=C(NC(Cc1ccc(O)cc1)P(=O)(O)Oc1ccccc1)OCc1ccccc1 (stereo unspecified) | 11%
N=C(N)N1CCC(C(NC(=O)/C=C\c2ccccc2)P(=O)(Oc2ccccc2)Oc2ccccc2)CC1 (stereo unspecified) | 11%
Nc1cccc(C(NC(=O)OCc2ccc3c(c2)OCO3)P(=O)(Oc2ccccc2)Oc2ccccc2)c1 (stereo unspecified) | 20%
O=C(NC(C1CCNCC1)P(=O)(Oc1ccccc1)Oc1ccccc1)OCc1ccccc1 (stereo unspecified) | 30%
N=C(N)Nc1ccc(C(NC(=O)OCc2c(F)c(F)c(F)c(F)c2F)P(=O)(Oc2ccccc2)Oc2ccccc2)cc1 (stereo unspecified) | 48%
COC(=O)NC(Cc1ccc(C(F)(F)F)cc1)P(=O)(Oc1ccc(NC(C)=O)cc1)Oc1ccc(NC(C)=O)cc1 (stereo unspecified) | 20%
COC(=O)NC(Cc1cccc(C(F)(F)F)c1)P(=O)(Oc1ccccc1)Oc1ccccc1 (stereo unspecified) | 4%
O=C(NC(c1ccc2occc2c1)P(=O)(Oc1ccccc1)Oc1ccccc1)OCc1ccccc1 (stereo unspecified) | 6%
C#CCCCOC(=O)NC(Cc1ccc(NC(=N)N)cc1)P(=O)(Oc1ccccc1)Oc1ccccc1 (stereo unspecified) | 23%
CN(C)c1ccc(C(NC(=O)OCc2ccccc2)P(=O)(Oc2ccccc2)Oc2ccccc2)cc1NS(C)(=O)=O (stereo unspecified) | 46%
O=C(NC(c1ccc2cc(O)ccc2c1)P(=O)(Oc1ccccc1)Oc1ccccc1)OCc1ccccc1 (stereo unspecified) | < 1%
CN(C)c1ccc(C(NC(=O)OCc2ccccc2)P(=O)(Oc2ccccc2)Oc2ccccc2)c2ccccc12 (stereo unspecified) | < 1%
N=C(N)N1CCC(C(NC(=O)/C=C/c2ccccc2)P(=O)(Oc2ccccc2)Oc2ccccc2)CC1 (stereo unspecified) | 18%
CS(=O)(=O)Nc1ccc(CCC(NC(=O)OCc2ccccc2)P(=O)(Oc2ccccc2)Oc2ccccc2)cc1 (stereo unspecified) | 10%
O=C(NC(c1cccc([N+](=O)[O-])c1)P(=O)(Oc1ccccc1)Oc1ccccc1)OCc1ccccc1 (stereo unspecified) | 6%
Cc1ccc(CC(NC(=O)OCc2ccccc2)P(=O)(Oc2ccccc2)Oc2ccccc2)cc1 (stereo unspecified) | 7%
O=C(NC(Cc1ccc(O)cc1)P(=O)(Oc1ccccc1)Oc1ccccc1)OCc1ccccc1 (stereo unspecified) | < 1%

— ChEMBL document CHEMBL4371075, “α-Amino Diphenyl Phosphonates as Novel Inhibitors of Escherichia coli ClpP Protease” (J Med Chem, 2019)
